# Compound activity: PubChem BioAssay, Sanford-Burnham Center for Chemical Genomics
# Shown are actives, neighbours in structure and some others; about 3% of the full set was active somewhere.
# SENP8 block-1 – inhibitors of human SENP8 protease. recombinant SENP8, Nedd8 substrate fluorescence. inhibition, % at 20 µM. hit rate 0.64% among 360,000. AID 602440; in the data active means inhibition mostly above about 40%, no sharp cut-off; inactive means mostly below about 27%
# Target sequence (Q96LD8 whole entry, looked up): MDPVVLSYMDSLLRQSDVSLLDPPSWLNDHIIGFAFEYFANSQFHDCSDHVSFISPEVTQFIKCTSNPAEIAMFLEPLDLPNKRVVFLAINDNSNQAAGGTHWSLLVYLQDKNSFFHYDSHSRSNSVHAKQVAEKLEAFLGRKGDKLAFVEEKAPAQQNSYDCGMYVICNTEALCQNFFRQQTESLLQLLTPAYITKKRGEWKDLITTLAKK
# Apaf1 inhib – human Apaf-1 inhibition; inhibition, % at 20 µM; AID 489030; hit rate 0.71% among 330,000; reconstituted apoptosome caspase-3 activity, DEVD-Rh110 fluorescence; O14727; active means inhibition of at least 40% at 20 µM;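 further: plate controls were DMSO wells for no effect and DEVD-CHO caspase inhibitor wells for full effect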
#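 System: reconstituted apoptosome with Apaf-1, cytochrome c, caspase-9, procaspase-3, dATP; Signal: Rh110 fluorescence intensity; Schedule: 30 min compound preincubation, 50 min activation, room temperature; Reagent: cytochrome c trigger plus (Z-DEVD)2-Rh110 caspase-3 substrate.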
# SENP6 block – SENP6 protease inhibition | Recombinant SENP6 catalytic domain, aminoluciferin luminescence | inhibition, % at 10 µM | hit rate 1.8% among 330,000;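 active means inhibition above about 50% at the single tested dose, limit read from the data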;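 further: plate controls were DMSO wells with enzyme for no effect and DMSO wells lacking enzyme for full effect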
# SENP7 inh – inhibitors of human SENP7 protease. recombinant SENP7, Z-RLRGG-aminoluciferin luminescence, 40 min. AID 434973. Q9BQF6. hit rate 1.5% among 330,000. inhibition, % at 5 µM;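 active means inhibition above about 50% at the single test dose, limit read from the data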;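 further: plate controls were DMSO with enzyme for no effect and no enzyme buffer wells for full effect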
# UBC13 polyUb – human UBC13 polyubiquitination inhibition | UBC13 polyubiquitin chain formation, TR-FRET | inhibition, % at 20 µM | hit rate 0.47% among 330,000 | AID 485273; in the data active means inhibition above about 45%, passing the limit was not always enough
# Target sequence (P61088 whole entry, looked up): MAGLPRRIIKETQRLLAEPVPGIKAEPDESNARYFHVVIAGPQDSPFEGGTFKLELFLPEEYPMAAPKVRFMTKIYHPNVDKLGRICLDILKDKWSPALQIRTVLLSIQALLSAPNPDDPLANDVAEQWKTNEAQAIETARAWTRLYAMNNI
# SENP8 block-2 – SENP8 protease inhibition | Q96LD8 | purified SENP8, Z-RLRGG-aminoluciferin cleavage, luminescence | inhibition, % at 10 µM | hit rate 1.2% among 330,000 | AID 2540; in the data active means inhibition above about 50%
# SENP8 confirm – human SENP8 inhibition, confirmed | hit rate 40% among 6,200 | Recombinant SENP8, Z-RLRGG-aminoluciferin luminescence, 60 min | shares compounds with SENP7 inh | AID 488912 | inhibition, % at 12.5 µM;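 active means mean inhibition across replicates above about 50%, limit read from the data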
# SENP6 confirm – human SENP6 inhibition, confirmed; shares compounds with SENP7 inh; recombinant SENP6, Z-RLRGG-aminoluciferin luminescence; inhibition, % at 12.5 µM; hit rate 58% among 6,200; AID 488915
# SENP7 conf – confirmation of human SENP7 protease inhibitors | shares compounds with SENP7 inh | recombinant SENP7, Z-RLRGG-aminoluciferin luminescence, 40 min | inhibition, % at 12.5 µM | hit rate 69% among 6,200 | AID 488917
# Casp3 select – inhibits human caspase-3 in SENP selectivity test; shares compounds with SENP7 inh; purified caspase-3, Z-DEVD-aminoluciferin luminescence, 60 min; inhibition, % at 12.5 µM; hit rate 60% among 6,200;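 active means mean inhibition above about 50%, limit read from the data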;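 further: plate controls were enzyme with DMSO for no effect and wells without caspase-3 for full effect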
# SENP luc ctr – interferes with luciferase luminescence in SENP counter-screen | hit rate 39% among 6,200 | AID 488919 | inhibition, % at 12.5 µM | Pre-incubated SENP8/Z-RLRGG-aminoluciferin, luciferase luminescence interference | shares compounds with SENP7 inh;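 active means mean inhibition above about 50% when retested at one dose, limit read from the data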;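 further: plate controls were DMSO wells with completed reaction for no effect and substrate without enzyme for full effect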
# Active calls of the source: *; i = inactive; nt = no result shown.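 How the source made its calls, unless noted: active means mean inhibition above about 50% in the one-dose retest (limit read from the data); inactive means the rest.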
SMILES,SENP8 block-1,Apaf1 inhib,SENP6 block,SENP7 inh,UBC13 polyUb,SENP8 block-2,SENP8 confirm,SENP6 confirm,SENP7 conf,Casp3 select,SENP luc ctr
COc1ccccc1N=c1oc2cc(O)ccc2cc1C(N)=O,-285,4,91*,0,0,50,99*,100*,101*,99*,92*
Cc1cccc(Nc2nnc(SCc3cn4ccsc4n3)s2)c1,17,2,56*,61*,6,42,41,40,72*,45,55*
CCCCNC(=O)C1c2ccccc2OCC(=O)N1Cc1ccc2c(c1)OCO2 (stereo not given),11,nt,nt,nt,nt,nt,nt,nt,nt,nt,nt
Cc1cccc(N2CCN(C(=S)Nc3ccc4nc(N5CCN(C)CC5)cc(C)c4c3)CC2)c1C,-262,nt,nt,nt,nt,nt,nt,nt,nt,nt,nt
COc1cc(NC(=O)c2cc3sccc3n2C)cc(OC)c1,-10,14,64*,66*,-2,50*,6,60*,84*,40,65*
Cc1cc(C(=O)COc2cccc([N+](=O)[O-])c2)c(C)n1C1CC1,17,16,58*,21,-1,34,67*,63*,89*,66*,36
COc1ccc(Cn2c(N)c(S(=O)(=O)c3cccs3)c3nc4ccccc4nc32)cc1,-294,-8,0,1,8,0,nt,nt,nt,nt,nt
O=C(Nc1ccc(OCc2ccccc2)cc1)c1cccs1,18,6,70*,84*,-4,58*,41,60*,93*,73*,0
O=C1c2ccccc2C(=O)C1c1ccc(Br)cc1,8,-1,94*,1,-5,93*,96*,94*,100*,89*,95*
COc1ccc(C(N)c2csc(Nc3nncc4ccccc34)n2)cc1 (stereo not given),-43,nt,nt,nt,nt,nt,nt,nt,nt,nt,nt
O=C(Oc1ccc(-c2cnc3ccccc3n2)cc1)c1ccco1,3,-4,88*,98*,-7,92*,76*,83*,94*,87*,42
C=CCn1c(NS(=O)(=O)c2ccccc2)c(S(=O)(=O)c2ccc(C)cc2)c2nc3ccccc3nc21,-281,nt,nt,nt,nt,nt,nt,nt,nt,nt,nt
Cc1cccc(C(=O)O/N=C(\N)c2ccc(Cl)cc2)c1,13,1,25,50,5,22,nt,nt,nt,nt,nt
CCOC(=O)c1c(NC(=O)CN2CCN(c3ccc(Cl)cc3)CC2)sc(C)c1C,-18,0,-15,55*,-3,-9,-1,5,8,4,2
O=C(Nc1ccc2c(c1)OCO2)Nc1ccccc1F,1,5,94*,99*,-3,95*,96*,98*,102*,97*,68*
COc1ccc2nc(NC(=O)Nc3ccccc3OC)sc2c1,8,18,81*,93*,5,44,-8,-7,7,64*,-3
CC1=NN(C(N)=S)C(=O)C1N=Nc1ccccc1 (stereo not given),23,-15,72*,53*,0,59*,19,55*,14,35,0
Cc1ccc(S(=O)(=O)N2C[C@H]3[C@H]4C(=O)N(c5ccccc5)C(=O)[C@H]4CC(=O)[C@H]3[C@@H]2c2cccc3ccccc23)cc1,16,nt,nt,nt,nt,nt,nt,nt,nt,nt,nt
O=C1OC2(CCCCC2)OC(=O)C1=CNc1ccc2c(c1)OCO2,-58,5,1,1,-4,-2,nt,nt,nt,nt,nt
Cc1ccccc1NC(=O)c1nnn(-c2ccc3c(c2)OCCO3)c1N,8,8,32,23,1,17,nt,nt,nt,nt,nt
CN[C@@H](CO)C(=O)NC[C@H]1O[C@@H](n2cnc3c(N)ncnc32)[C@H](O)[C@@H]1O,21,nt,nt,nt,nt,nt,nt,nt,nt,nt,nt
CCn1c(C)c(C(C)=O)cc(C#N)c1=O,11,-8,5,79*,1,-5,-7,-2,-6,-3,-5
Nc1ccc(-c2nc3ccc(N)cc3[nH]2)cc1,-421,8,18,13,-7,-3,nt,nt,nt,nt,nt
